Consider two compounds from article PMC8604211 (Clinical and Translational Science, 2021).

Several values for one entry are separate records, joined by “and”; a condition that tells them apart may be missing. Equal entries are not always repeated. Where two headings read alike, the source gives them in different places.

For data set [1], the target named is P-gp (Homo sapiens, UniProt P08183). In words: P-gp bidirectional transport assay in human Caco-2 cell monolayers. The format is in vitro ADME. Particulars: Caco-2, pH 7.4. For orientation: Passage across Caco-2 layers is used to estimate intestinal permeability.
Data set [2] in a line: Clinical DDI study U107. The format is in vivo, human.
Data set [3] in a line: Milademetan PBPK model. Details: species or system human. An outline of the steps:
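Minimal PBPK model with one adjusting compartment and ADAM absorption that includes intestinal P-gp; renal and biliary clearance set to zero. Vss, kin, kout, Vsac and oral clearance fitted to healthy-subject plasma data after a single fasted 100 mg oral dose.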

In data set [4] the target is T1, CYP3A4 (Homo sapiens, UniProt P08684). The data set can be described thus: Incubation of [14C]milademetan with recombinant human CYP3A4. Format: in vitro ADME. To be noted: [14C]milademetan 1 µM, 60 min, unpublished in-house data.
Target sequence in this assay (P08684 whole entry): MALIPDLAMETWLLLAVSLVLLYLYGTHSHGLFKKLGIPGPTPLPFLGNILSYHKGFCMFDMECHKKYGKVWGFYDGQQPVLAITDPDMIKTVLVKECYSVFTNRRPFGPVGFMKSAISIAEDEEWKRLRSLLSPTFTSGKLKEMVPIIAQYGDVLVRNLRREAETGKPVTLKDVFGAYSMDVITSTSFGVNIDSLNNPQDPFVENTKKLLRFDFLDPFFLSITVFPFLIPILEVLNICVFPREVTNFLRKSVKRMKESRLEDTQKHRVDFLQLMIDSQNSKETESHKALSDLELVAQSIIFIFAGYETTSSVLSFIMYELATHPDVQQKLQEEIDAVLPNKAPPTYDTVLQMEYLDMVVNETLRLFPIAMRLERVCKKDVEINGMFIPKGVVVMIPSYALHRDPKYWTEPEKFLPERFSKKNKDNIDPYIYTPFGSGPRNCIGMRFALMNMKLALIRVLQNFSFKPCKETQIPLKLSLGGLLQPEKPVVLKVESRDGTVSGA
Data set [5] concerns the target CYP3A5 (Homo sapiens, UniProt P20815). The data set can be described thus: Incubation of [14C]milademetan with recombinant human CYP3A5. The format is in vitro ADME. To be noted: [14C]milademetan 1 µM, 60 min, unpublished in-house data.
For data set [6], the target named is T1, CYP3A4. The data set can be described thus: CYP3A inhibition. Format: in vitro ADME. To be noted: pooled human hepatic microsomes, probe midazolam.
Target sequence in this assay (P08684 2-503): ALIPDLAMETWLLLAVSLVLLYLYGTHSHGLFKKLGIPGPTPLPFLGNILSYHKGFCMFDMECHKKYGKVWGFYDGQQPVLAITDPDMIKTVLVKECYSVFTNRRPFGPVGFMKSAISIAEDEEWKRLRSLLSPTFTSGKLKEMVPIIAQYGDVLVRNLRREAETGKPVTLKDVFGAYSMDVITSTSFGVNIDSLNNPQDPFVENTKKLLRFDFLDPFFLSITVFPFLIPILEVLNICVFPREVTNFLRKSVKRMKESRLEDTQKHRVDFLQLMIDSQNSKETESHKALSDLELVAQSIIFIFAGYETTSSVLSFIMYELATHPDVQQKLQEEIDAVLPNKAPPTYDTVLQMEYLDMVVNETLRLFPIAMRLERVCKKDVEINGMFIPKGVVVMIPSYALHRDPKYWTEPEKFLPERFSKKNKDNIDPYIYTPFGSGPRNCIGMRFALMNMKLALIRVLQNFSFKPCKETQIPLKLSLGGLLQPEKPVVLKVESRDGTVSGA
Data set [7] in a line: Rat ADME study with [14C]milademetan. The format is in vivo. Particulars: single oral [14C]milademetan 30 mg/kg.
Data set [8] can be described thus: Clinical food effect study. To be noted: high-calorie, high-fat meal vs fasted state; unpublished in-house data. Format: in vivo, human.
Data set [9] can be described thus: Plasma protein unbound fraction measured in vitro. Format: in vitro ADME.
For data set [10] the following is noted: ref NCT01877382, cited from earlier work; for maximum tolerated dose: advanced solid tumors or lymphomas.
Where [11] appears, read: Optimized by fitting clinical data (U107), milademetan alone, fasted.
Setting [12] is: bile duct–cannulated rats, up to 48 h.

P-gp, sequence (P08183 whole entry): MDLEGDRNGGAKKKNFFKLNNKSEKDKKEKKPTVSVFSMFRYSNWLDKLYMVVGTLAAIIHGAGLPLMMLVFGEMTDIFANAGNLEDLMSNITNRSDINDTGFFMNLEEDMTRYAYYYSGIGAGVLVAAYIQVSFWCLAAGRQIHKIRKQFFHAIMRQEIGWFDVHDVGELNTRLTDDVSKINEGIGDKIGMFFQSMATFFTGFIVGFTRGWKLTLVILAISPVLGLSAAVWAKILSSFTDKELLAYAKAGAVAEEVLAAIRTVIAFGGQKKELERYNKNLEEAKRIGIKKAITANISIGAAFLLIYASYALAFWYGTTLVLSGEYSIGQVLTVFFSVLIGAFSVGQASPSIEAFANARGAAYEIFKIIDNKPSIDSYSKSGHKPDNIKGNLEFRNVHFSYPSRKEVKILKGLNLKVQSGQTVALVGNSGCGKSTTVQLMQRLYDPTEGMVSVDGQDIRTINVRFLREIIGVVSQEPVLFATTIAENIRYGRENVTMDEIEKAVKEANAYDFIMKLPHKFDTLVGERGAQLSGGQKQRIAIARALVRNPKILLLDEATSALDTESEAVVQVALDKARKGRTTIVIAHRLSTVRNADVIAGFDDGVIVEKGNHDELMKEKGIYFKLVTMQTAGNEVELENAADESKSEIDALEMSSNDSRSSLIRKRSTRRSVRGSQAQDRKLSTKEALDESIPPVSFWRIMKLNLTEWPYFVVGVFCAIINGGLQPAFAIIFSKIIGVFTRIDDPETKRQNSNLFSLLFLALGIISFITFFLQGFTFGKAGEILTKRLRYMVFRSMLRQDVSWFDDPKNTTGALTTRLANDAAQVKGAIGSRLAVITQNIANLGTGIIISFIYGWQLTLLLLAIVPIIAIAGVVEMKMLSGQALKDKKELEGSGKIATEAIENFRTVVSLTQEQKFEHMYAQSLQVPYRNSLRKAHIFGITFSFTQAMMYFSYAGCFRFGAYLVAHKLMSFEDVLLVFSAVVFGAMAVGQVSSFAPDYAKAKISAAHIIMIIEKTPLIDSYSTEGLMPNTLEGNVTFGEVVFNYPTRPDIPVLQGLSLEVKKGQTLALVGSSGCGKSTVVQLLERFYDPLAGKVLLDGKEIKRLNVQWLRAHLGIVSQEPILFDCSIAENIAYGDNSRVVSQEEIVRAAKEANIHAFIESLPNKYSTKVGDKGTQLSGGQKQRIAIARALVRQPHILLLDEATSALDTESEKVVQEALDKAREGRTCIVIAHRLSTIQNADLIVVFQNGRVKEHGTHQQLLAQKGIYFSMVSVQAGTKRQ
CYP3A5, sequence (P20815 whole entry): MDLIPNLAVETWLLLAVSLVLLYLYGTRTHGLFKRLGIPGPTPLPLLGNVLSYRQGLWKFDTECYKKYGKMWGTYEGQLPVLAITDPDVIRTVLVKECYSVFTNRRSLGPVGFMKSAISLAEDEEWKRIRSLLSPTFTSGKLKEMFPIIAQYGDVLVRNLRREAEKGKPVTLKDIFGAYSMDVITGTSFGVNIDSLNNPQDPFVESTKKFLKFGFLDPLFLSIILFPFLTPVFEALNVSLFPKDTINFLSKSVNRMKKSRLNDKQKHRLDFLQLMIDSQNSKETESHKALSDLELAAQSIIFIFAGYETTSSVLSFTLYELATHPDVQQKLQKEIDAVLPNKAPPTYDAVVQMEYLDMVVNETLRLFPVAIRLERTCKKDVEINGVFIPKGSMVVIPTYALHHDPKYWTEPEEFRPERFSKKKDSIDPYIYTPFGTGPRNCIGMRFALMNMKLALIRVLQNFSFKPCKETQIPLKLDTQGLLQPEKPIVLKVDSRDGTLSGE

Usually Papp stands for a coefficient for how fast a substance crosses the barrier. A lower Papp goes with poor permeation. In the case of `CC(C)NCC(O)COc1cccc2ccccc12` (stereo not drawn) [Propranolol, reference compound], the Papp in data set [1] is 43 ×10⁻⁶ cm/s.

As a reminder, the CL/F is clearance divided by bioavailability, as obtained after extravascular dosing. As usually defined, the AUC(0-t) is the area under the concentration-time curve up to a stated or last time point. Lower therefore signals low exposure. In general, Cmax refers to the highest concentration seen after dosing. One may read the Tmax as the time at which the peak concentration occurs. Usually Vd/F stands for the volume of distribution divided by bioavailability. By half-life is commonly meant the time needed for the level to fall by half in the phase considered. A higher half-life goes with slow loss. Usually microsomal CLint stands for the rate of metabolic loss divided by the concentration. Lower therefore signals greater metabolic stability. A word on the Ki: it is the dissociation constant of the complex between target and ligand, obtained from inhibition or displacement. Low values mean tighter binding, high ones weaker binding. Broadly, the fraction unbound is free concentration divided by total concentration. A higher fraction unbound goes with weak binding. Take `CC1(C)CCC2(CC1)N[C@@H](C(=O)N[C@@H]1CC[C@@H](C(N)=O)OC1)[C@H](c1ccnc(Cl)c1F)[C@]21C(=O)Nc2cc(Cl)ccc21` [milademetan]: the CL/F is 6.8 L/h and 6.80 L/h and 6.80 (33.5) L/h in data set [2] (100 mg alone, fasted (sequence AB, treatment A), geometric mean (CV%)); 3.13 L/h and 3.13 (35.4) L/h in data set [2] (100 mg with itraconazole (treatment B), geometric mean (CV%)); 2.91 L/h and 2.91 (25.5) L/h in data set [2] (100 mg with posaconazole (treatment C), geometric mean (CV%)). Besides, in [2] (human, plasma, oral, 100 mg, AUClast, 100 mg alone, 2 h following a full meal (sequence AC, treatment A), geometric mean (CV%)), the AUC(0-t) stood at 13500 ng·h/mL. The same compound had a Cmax in [2] (human, plasma, oral, 100 mg, Cmax, 100 mg alone, 2 h following a full meal (sequence AC, treatment A), geometric mean (CV%)) of 675 ng/mL. For the same compound, the Tmax in data set [2] (human, plasma, oral, 100 mg, Tmax, 100 mg alone, 2 h following a full meal (sequence AC, treatment A), median (minimum–maximum)) is 3.03 h. The compound further showed a Vd/F in data set [2] (human, plasma, oral, 100 mg, Vz/F, 100 mg alone, 2 h following a full meal (sequence AC, treatment A), geometric mean (CV%)) of 223 L. Also, the half-life in data set [2] (human, plasma, oral, 100 mg, t1/2, 100 mg alone, 2 h following a full meal (sequence AC, treatment A), arithmetic mean (SD)) was 21.3 h. For the same compound, in [3] (setting [11]), the “Vsac (volume of single adjusting compartment)” value turned out to be 0.5 L/kg. In data set [3] (setting [11]), the “kin (first-order rate constant to single adjusting compartment)” value turned out to be 0.07 h⁻¹. Also, the “kout (first-order rate constant from single adjusting compartment)” value in data set [3] (setting [11]) was found to be 0.07 h⁻¹. The “CLint,CYP3A4 (CYP3A4-specific intrinsic clearance)” value in data set [3] (Optimized by fitting clinical data (U107), milademetan and itraconazole sequence) is 0.459 µL/min/pmol of isoform. Moreover, in data set [3] (fitted to period one of sequence AB (alone, fasted), U107), the “oral clearance (CLpo), optimized” value was 8.5 L/h. Also, in data set [3] (human), the microsomal CLint is 40.2 µL/min/mg. In addition, the “fmCYP3A4 (fraction metabolized by CYP3A4)” value in data set [3] (optimized to recover observed AUCR and CmaxR of sequence AB (itraconazole)) was 0.58. Also, the remaining parent was 61 % of the total radioactivity in [4] and 84 % of the total radioactivity in data set [5]. In data set [1], this compound gave a Papp at 120 min of 17 ×10⁻⁶ cm/s. The same compound gave a KI (inactivation) in [6] of 60.5 µM. Also, the Ki in data set [6] was found to be 4.2 µM. Also, the “biliary excretion of radioactivity” value in data set [7] (setting [12]) is 20.4 ± 1.8 % of the dose. Further, the “radioactivity recovered in feces” value in [7] (setting [12]) is 75.1 ± 3.3 % of the dose; in [7] (noncannulated rats, after 168 hours) it was 94.2 ± 0.7%. The “reduction of exposure (AUC) with food” value in data set [8] is given as 24%. The fraction unbound in data set [9] amounted to 0.02. In data set [10] (120 mg q.d. 21/28, after 18–21 days of continuous dosing), the accumulation at steady-state is given as 1.8 fold. In data set [10] (dose range 15–340 mg), the “dose proportionality of systemic exposure” value was “dose‐proportional increase in systemic drug exposure”. Moreover, the figures for the maximum tolerated dose in data set [10] (q.d. 3/14 × 2 schedule) and in data set [10] (q.d. 21/28 schedule) were 260 mg and 160 mg, respectively.
